From ChEMBL document CHEMBL1148952, “A new ene-triyne antibiotic from the fungus Baeospora myosura” (2004)
Values after ≈ are worked out from the molar mass of the structure shown. Active and inactive are the calls of the source. The rule behind the calls is not given here.

Assays:
Staphylococcus aureus [1] = assay: Antimicrobial activity against methicillin-sensitive Staphylococcus aureus after 20 hrs in presence of 50% serum; format: functional
Staphylococcus aureus [2] = assay: Antimicrobial activity against methicillin-resistant Staphylococcus aureus after 20 hrs; format: functional
Outline: (§1)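 Broth MIC determination in cation-adjusted Mueller-Hinton broth, inoculum 10^5 cfu/mL, incubated 35 °C for 20 h.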

Staphylococcus aureus [3] = assay: Antimicrobial activity against methicillin-resistant coagulase negative Staphylococcus aureus after 20 hrs; format: functional; outline: as §1
Staphylococcus aureus [4] = assay: Antimicrobial activity against methicillin-sensitive Staphylococcus aureus after 20 hrs; format: functional; outline: as §1
Priestia megaterium = assay: Antimicrobial activity against Bacillus megaterium after 20 hrs; format: functional
Outline: (§2)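 Broth MIC in cation-adjusted Mueller-Hinton broth. Inoculum 10^5 cfu/mL, incubated 35 °C for 20 h. Test material was held as a DMSO stock, with concentration set by UV absorbance at 325 nm of a MeOH dilution (ε = 2 × 10^4 M-1 cm-1).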

Klebsiella pneumoniae = assay: Antimicrobial activity against Klebsiella pneumoniae after 20 hrs; format: functional; outline: as §2
Haemophilus influenzae = assay: Antimicrobial activity against Haemophilus influenzae after 20 hrs; format: functional
Outline: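 Haemophilus Test medium broth MIC. Inoculum 10^5 cfu/mL, incubated 35 °C for 20 h. Compound supplied from a DMSO stock quantified by UV absorbance at 325 nm.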

Pseudomonas aeruginosa = assay: Antimicrobial activity against Pseudomonas aeruginosa after 20 hrs; format: functional; outline: as §2
Streptococcus pneumoniae [5] = assay: Antimicrobial activity against Streptococcus pneumoniae after 20 hrs; format: functional
Outline: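 MIC by broth dilution in cation-adjusted Mueller-Hinton broth with 2.5% lysed horse blood. Inoculum 10^5 cfu/mL, 35 °C for 20 h. DMSO stock quantified by UV absorbance at 325 nm.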

[6] = tested on: coagulase-negative Staphylococcus; assay: Antimicrobial activity against methicillin-resistant coagulase negative Staphylococcus after 20 hrs
Streptococcus pneumoniae [7] = assay: Antimicrobial activity against penicillin-resistant Streptococcus pneumoniae after 20 hrs; format: functional
Outline: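 Broth MIC determination in cation-adjusted Mueller-Hinton broth supplemented with 2.5% lysed horse blood, inoculum 10^5 cfu/mL, incubated 35 °C for 20 h.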

Enterococcus faecium = assay: Antimicrobial activity against vancomycin-resistant Enterococcus faecium after 20 hrs; format: functional; outline: as §1
Candida albicans = assay: Antimicrobial activity against Candida albicans after 24 hrs; format: functional
Outline: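 Yeast MIC in RPMI 1640. Inoculum 10^3 cfu/mL, incubated 35 °C for 24 h. Compound supplied from a DMSO stock quantified by UV absorbance at 325 nm.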

Streptococcus pyogenes = assay: Antimicrobial activity against Streptococcus pyogenes after 20 hrs; format: functional
Escherichia coli = assay: Antimicrobial activity against Escherichia coli after 20 hrs; format: functional; outline: as §2
Enterococcus faecalis = assay: Antimicrobial activity against vancomycin-sensitive Enterococcus faecalis after 20 hrs; format: functional; outline: as §2

| SMILES | Activity (Staphylococcus aureus [1]) | Activity (Staphylococcus aureus [2]) | Activity (Staphylococcus aureus [3]) | Activity (Staphylococcus aureus [4]) | MIC (Staphylococcus aureus [1]) | MIC (Priestia megaterium) | MIC (Klebsiella pneumoniae) | MIC (Staphylococcus aureus [2]) | MIC (Haemophilus influenzae) | MIC (Pseudomonas aeruginosa) | MIC (Streptococcus pneumoniae [5]) | MIC [6] | MIC (Streptococcus pneumoniae [7]) | MIC (Enterococcus faecium) | MIC (Candida albicans) | MIC (Streptococcus pyogenes) | MIC (Staphylococcus aureus [4]) | MIC (Escherichia coli) | MIC (Enterococcus faecalis) |
| --- | --- | --- | --- | --- | --- | --- | --- | --- | --- | --- | --- | --- | --- | --- | --- | --- | --- | --- | --- |
| CCCCCCCCC(=O)Nc1ccc(C(=O)O)cc1 | inactive | inactive | inactive | inactive |  |  |  |  |  |  |  |  |  |  |  |  |  |  |  |
| CC(=O)Nc1ccc(C(=O)O)cc1 | inactive | inactive | inactive | inactive |  |  |  |  |  |  |  |  |  |  |  |  |  |  |  |
| C#CC#CC#C/C=C/C(=O)Nc1ccc(C(=O)O)cc1 |  |  |  |  | 16 µg/mL | 4 µg/mL (≈ 15.2 µM) | > 32 µg/mL | 0.001 µg/mL (≈ 0.0038 µM) | 0.5 µg/mL (≈ 1.9 µM) | > 32 µg/mL | 8 µg/mL (≈ 30.4 µM) | 0.0005 µg/mL (≈ 0.0019 µM) | 16 µg/mL (≈ 60.8 µM) | 0.015 µg/mL (≈ 0.057 µM) | > 32 µg/mL | 0.008 µg/mL (≈ 0.0304 µM) | 0.0005 µg/mL (≈ 0.0019 µM) | 32 µg/mL (≈ 122 µM) | 0.12 µg/mL (≈ 0.456 µM) |
